Assay results: ChEMBL document CHEMBL1153061, “Synergism of virtual screening and medicinal chemistry: identification and optimization of allosteric antagonists of metabotropic glutamate receptor 1” (Bioorg Med Chem, 2009)
The source made the active and inactive calls. The calls are words filed in the database; no cut-off is given here.

Key:
[1] = biological target: T1, Metabotropic glutamate receptor 1 (Rattus norvegicus, UniProt P23385); assay: Displacement of [3H]E-3-(2-chloro-8-methylquinolin-3-yl)-1-(thiophen-2-yl)prop-2-en-1-one from mGluR1 in rat cerebellar membrane after 14 to 16 hrs by scintillation counting; assay type: cell membranes, Cerebellum
T1 sequence (P23385 whole entry): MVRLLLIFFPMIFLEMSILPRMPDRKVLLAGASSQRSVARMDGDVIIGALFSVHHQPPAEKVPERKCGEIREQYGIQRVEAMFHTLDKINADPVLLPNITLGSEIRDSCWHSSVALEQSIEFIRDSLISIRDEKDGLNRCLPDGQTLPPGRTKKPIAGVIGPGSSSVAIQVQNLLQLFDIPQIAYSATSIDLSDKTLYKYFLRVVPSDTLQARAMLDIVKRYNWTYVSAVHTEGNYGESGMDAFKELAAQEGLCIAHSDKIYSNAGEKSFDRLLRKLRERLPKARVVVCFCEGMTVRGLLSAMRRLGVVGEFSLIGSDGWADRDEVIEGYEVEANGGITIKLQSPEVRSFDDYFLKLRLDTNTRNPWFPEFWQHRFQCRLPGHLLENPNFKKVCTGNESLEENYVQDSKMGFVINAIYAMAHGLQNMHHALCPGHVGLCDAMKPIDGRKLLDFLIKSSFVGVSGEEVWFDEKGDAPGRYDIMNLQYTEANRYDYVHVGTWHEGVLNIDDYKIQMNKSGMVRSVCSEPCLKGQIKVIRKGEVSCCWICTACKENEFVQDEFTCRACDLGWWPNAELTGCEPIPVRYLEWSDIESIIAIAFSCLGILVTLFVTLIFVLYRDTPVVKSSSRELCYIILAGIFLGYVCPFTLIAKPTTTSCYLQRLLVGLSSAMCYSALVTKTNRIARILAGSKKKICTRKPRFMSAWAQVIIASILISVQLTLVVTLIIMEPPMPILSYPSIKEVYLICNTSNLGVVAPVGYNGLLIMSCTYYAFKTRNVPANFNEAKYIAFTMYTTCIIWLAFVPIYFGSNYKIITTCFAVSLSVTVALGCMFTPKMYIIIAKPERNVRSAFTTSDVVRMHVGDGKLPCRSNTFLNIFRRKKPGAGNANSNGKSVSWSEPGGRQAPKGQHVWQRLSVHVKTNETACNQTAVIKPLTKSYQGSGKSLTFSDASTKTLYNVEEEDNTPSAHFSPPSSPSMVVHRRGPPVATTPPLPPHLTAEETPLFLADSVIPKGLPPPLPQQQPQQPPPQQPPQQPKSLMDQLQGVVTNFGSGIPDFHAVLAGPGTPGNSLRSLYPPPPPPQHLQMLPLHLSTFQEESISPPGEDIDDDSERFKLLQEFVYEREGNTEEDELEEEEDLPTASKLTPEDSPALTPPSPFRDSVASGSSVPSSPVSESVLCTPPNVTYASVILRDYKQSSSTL

[2] = biological target: Metabotropic glutamate receptor 5 (Rattus norvegicus, UniProt P31424); assay: Displacement of [3H]MPEP from mGluR5 in rat cortical membrane after 60 mins by liquid scintillation counting; assay type: cell membranes
Metabotropic glutamate receptor 5, sequence (P31424 whole entry): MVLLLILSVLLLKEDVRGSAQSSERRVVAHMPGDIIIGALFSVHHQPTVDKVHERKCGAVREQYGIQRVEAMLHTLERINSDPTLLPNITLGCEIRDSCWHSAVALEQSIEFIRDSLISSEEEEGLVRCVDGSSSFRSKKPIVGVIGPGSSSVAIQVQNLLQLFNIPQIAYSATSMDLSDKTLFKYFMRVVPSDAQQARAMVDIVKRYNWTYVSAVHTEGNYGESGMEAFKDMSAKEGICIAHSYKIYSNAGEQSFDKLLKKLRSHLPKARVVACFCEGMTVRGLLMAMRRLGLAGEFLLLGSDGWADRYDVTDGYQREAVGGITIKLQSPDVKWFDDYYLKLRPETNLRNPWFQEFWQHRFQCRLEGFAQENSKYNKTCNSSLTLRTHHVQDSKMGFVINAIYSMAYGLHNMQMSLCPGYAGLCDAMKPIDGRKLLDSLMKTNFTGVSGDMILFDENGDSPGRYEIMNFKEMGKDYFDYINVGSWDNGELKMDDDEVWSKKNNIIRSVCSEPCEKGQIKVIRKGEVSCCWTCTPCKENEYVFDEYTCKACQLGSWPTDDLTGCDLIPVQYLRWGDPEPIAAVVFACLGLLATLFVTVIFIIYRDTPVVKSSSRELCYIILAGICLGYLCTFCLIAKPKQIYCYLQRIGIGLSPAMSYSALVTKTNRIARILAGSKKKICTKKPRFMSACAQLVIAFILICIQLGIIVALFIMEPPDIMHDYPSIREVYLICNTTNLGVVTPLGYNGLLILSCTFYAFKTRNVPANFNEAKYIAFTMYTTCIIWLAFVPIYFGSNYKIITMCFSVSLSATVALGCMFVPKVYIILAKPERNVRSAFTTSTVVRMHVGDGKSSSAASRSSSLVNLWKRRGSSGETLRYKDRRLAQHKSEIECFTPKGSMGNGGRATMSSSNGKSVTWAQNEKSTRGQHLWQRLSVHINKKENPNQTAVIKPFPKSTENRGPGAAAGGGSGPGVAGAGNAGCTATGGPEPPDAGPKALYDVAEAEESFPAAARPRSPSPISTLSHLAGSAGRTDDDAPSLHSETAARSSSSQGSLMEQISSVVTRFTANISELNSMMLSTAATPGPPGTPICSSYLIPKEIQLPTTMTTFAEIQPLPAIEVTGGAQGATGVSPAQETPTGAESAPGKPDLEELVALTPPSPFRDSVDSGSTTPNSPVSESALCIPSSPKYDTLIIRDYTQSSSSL
Outline: (§1)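 Rat cortical membranes, 125–250 µg protein, incubated with 5 nM [3H]-MPEP (50.2 Ci/mmol) and varying concentrations of test agent. Filters rinsed, and bound radioactivity counted by liquid scintillation.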

[3] = biological target: T1, Metabotropic glutamate receptor 1; assay: Allosteric antagonist activity at mGluR1 in Sprague-Dawley rat cerebellar granule cells assessed as accumulation of [3H]inositol phosphate by liquid scintillation counting; assay type: functional
Outline: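 Cerebellar granule cells from P8 Sprague Dawley rats grown in BEM with 10% foetal calf serum and 2 mM glutamine. At 6 DIV switched to inositol-free DMEM with [3H]-myo-inositol (0.5 µCi/100 µl/well) for 48 h. Cells preincubated 15 min at 37 °C in Locke's buffer (20 mM LiCl, pH 7.4), then 45 min with agonists/test ligands. Lysed with 0.1 M HCl 10 min on ice. Inositol phosphates isolated on formate columns, eluted with 1 M ammonium formate/0.1 M formic acid, counted by liquid scintillation.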

[4] = organism: Rattus norvegicus; assay: Selectivity ratio of Ki for mGluR5 in rat cortical membrane to Ki for mGluR1 in rat cerebellar membrane; assay type: cell membranes
[5] = biological target: Metabotropic glutamate receptor 1 (Homo sapiens, UniProt Q13255); assay: Binding affinity to human GluR1 by FLIPR assay
Metabotropic glutamate receptor 1 (Homo sapiens, UniProt Q13255), sequence (Q13255 whole entry): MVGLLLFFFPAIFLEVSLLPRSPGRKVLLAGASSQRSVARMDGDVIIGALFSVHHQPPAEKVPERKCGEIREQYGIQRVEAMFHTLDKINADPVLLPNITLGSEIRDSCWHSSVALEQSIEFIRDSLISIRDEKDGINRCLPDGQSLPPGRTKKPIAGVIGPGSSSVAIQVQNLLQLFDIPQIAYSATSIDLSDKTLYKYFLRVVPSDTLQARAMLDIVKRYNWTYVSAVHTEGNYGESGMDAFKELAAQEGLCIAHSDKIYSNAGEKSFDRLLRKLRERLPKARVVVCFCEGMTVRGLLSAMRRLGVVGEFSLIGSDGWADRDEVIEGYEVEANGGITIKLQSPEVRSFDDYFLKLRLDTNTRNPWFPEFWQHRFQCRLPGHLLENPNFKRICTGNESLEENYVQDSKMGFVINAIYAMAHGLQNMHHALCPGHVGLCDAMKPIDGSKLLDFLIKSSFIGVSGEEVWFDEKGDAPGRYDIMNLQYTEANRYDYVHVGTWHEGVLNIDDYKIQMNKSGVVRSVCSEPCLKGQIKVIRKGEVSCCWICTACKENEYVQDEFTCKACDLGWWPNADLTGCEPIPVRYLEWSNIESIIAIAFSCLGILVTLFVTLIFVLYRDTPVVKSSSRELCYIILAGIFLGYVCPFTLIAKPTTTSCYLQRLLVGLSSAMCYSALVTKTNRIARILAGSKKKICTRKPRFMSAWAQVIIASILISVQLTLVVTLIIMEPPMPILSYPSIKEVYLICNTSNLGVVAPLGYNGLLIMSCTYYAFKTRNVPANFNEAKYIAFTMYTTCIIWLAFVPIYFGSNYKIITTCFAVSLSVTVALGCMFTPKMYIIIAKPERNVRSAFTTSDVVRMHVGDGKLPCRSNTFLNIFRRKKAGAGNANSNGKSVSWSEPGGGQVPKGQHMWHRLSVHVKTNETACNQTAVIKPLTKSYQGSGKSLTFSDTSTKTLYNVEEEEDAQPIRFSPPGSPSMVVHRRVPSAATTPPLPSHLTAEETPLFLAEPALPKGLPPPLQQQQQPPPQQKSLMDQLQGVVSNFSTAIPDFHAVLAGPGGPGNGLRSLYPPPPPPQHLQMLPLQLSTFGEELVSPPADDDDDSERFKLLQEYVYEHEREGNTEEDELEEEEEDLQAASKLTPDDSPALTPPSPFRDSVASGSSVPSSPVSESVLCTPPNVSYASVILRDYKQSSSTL

[6] = Solubility in water; assay type: physicochemical; settings: buffer
[7] = biological target: Metabotropic glutamate receptor 5 (Rattus norvegicus) (UniProt P31424); assay: Binding affinity to GluR5 in rat cortical membrane up to 10 uM; assay type: cell membranes; outline: as §1
Metabotropic glutamate receptor 5 (Rattus norvegicus), sequence (P31424 21-1203 limits assumed): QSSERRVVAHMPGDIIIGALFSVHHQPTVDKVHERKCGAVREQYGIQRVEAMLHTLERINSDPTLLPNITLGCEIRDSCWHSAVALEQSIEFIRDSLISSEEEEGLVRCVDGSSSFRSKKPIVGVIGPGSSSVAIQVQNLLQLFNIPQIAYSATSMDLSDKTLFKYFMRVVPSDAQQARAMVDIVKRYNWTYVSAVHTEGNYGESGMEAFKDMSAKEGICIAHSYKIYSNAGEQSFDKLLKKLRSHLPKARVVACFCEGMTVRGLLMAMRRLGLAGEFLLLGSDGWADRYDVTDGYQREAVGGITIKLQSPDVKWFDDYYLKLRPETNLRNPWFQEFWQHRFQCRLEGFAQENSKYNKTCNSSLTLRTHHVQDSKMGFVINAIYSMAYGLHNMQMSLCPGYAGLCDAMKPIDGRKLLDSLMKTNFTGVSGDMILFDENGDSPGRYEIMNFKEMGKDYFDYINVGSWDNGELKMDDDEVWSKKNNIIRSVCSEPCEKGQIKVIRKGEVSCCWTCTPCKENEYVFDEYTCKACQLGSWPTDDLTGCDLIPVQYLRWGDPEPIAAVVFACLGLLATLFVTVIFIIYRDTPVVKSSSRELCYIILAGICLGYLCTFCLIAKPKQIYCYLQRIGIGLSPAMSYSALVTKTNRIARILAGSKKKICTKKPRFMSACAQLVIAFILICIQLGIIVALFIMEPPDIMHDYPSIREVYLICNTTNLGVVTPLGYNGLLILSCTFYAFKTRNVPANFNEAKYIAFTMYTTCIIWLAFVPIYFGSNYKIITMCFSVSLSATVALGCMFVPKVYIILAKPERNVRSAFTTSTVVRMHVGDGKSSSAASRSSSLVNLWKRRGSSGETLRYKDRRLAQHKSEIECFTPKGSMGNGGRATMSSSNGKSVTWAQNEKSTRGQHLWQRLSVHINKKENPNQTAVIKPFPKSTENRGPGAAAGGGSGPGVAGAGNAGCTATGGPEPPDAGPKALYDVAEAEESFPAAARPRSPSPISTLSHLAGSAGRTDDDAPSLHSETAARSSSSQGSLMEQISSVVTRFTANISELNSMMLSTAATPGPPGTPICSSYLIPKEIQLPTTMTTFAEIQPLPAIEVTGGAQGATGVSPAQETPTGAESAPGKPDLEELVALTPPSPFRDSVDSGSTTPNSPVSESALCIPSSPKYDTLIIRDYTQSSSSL

SMILES	Ki [1] [µM]	Ki [2] [µM]	IC50 [3] [µM]	Ratio Ki [4]	Ki [5] [µM]	solubility [6]	Activity [7]
COc1ccc(C(=O)/C=C/c2cc3cc(C)ccc3nc2Cl)cc1	> 40	> 100	20.5	–	–	–	–
CCCCC1CCC(C(=O)Oc2ccc(C(C)=O)cc2)CC1 (configuration not stated)	> 40	–	> 40	–	–	–	–
O=C(/C=C/c1ccc(Cl)cc1)c1ccc(Oc2ccccc2)cc1	> 40	–	30	–	–	–	–
O=c1cc(-c2ccccc2)c2ccc(OCc3ccc(F)cc3)cc2o1	> 40	–	23.9	–	–	–	–
O=C(/C=C/c1cnc2ccccc2c1)C12CC3CC(CC(C3)C1)C2	0.021	0.807	–	29.9	–	–	–
CCCCCCc1cc2c3c(c(=O)oc2cc1OC)CCC3	> 40	–	23.9	–	–	–	–
Cc1cccc2cc(/C=C/C(=O)c3ccccc3)c(Cl)nc12	> 40	> 100	8.5	–	–	–	–
CCn1c2ccccc2c2cc(/C=N/c3ccc(C)c(F)c3)ccc21	> 40	–	> 40	–	–	–	–
Cc1ccc2cc(/C=C/C(=O)c3cccs3)c(Cl)nc2c1	17.2	> 100	2.97	–	–	–	–
O=C(C1CC1c1cccnc1)C12CC3CC(CC(C3)C1)C2 (configuration not stated)	7.04	22.9	–	3.26	–	–	–
CCOc1ccc(C(=O)/C=C/c2ccc(OCc3ccc(Cl)cc3Cl)cc2)cc1	> 40	–	> 40	–	–	–	–
O=C(C1CC1c1ccc(N2CCOCC2)nc1)C12CC3CC(CC(C3)C1)C2 (configuration not stated)	0.024	27.8	–	1160	0.11	Soluble	–
CCCCCCOc1ccc(C(=O)Oc2ccc(C3CCCCC3)cc2)cc1	> 40	–	> 40	–	–	–	–
COc1cc2c(cc1OC)C(Cc1ccccc1)=NC(C)(C)C2	> 40	–	> 40	–	–	–	–
O=C(c1ccccc1)c1ccc(/N=C/c2ccc(Br)cc2)cc1	> 40	–	> 40	–	–	–	–
COc1ccc(C(=O)c2ccc(C(=O)c3ccc(C)c(OC)c3)cc2)cc1C	> 40	–	> 40	–	–	–	–
Cc1ccc2cc(/C=C/C(=O)c3c(C)coc3C)c(Cl)nc2c1	> 40	> 100	> 40	–	–	–	–
O=C(/C=C/c1ccc2c(c1)OCCO2)C12CC3CC(CC(C3)C1)C2	0.641	6.23	–	9.72	–	–	–
COc1ccc(/C=C/C(=O)C23CC4CC(CC(C4)C2)C3)cc1C	0.294	5.15	–	17.5	–	–	–

SMILES	Ki [1] [µM]	Ki [2] [µM]	IC50 [3] [µM]	Ratio Ki [4]	Ki [5] [µM]	solubility [6]	Activity [7]
COc1ccc(C2CC2C(=O)C23CC4CC(CC(C4)C2)C3)cn1 (configuration not stated)	0.304	18.4	–	60.5	–	–	–
CC(C)(C)C(=O)/C=C/c1cnc2ccccc2c1	5.23	30.6	–	5.9	–	–	–
CC(CC(=O)c1ccc2c(c1)OCCO2)c1ccccc1 (configuration not stated)	36.2	–	10.6	–	–	–	–
O=C(/C=C/c1cnc2ccccc2c1)C1CC1	> 100	> 100	–	–	–	–	–
CCCCOc1ccc(-c2nnc(-c3ccc(-c4ccccc4)cc3)s2)cc1	> 40	–	28.4	–	–	–	–
CC(=O)c1ccc(OC(=O)c2ccc(-c3ccccc3)cc2)cc1	> 40	–	> 40	–	–	–	–
Cc1ccc2nc(Cl)c(/C=C/C(=O)c3cccs3)cc2c1	9.93	> 100	0.74	–	–	–	–
CCCCCc1ccc(-c2ccc(OC(=O)C3CCC(CC)CC3)cc2)nc1 (configuration not stated)	> 40	–	22.5	–	–	–	–
O=c1cc(-c2ccccc2)c2ccc(OCc3cccc(Oc4ccccc4)c3)cc2o1	> 40	–	> 40	–	–	–	–
CC(Oc1ccc2c(c1)oc(=O)c1ccccc12)c1ccccc1 (configuration not stated)	> 40	–	> 40	–	–	–	–
COc1ccc(C(=O)/C=C/c2cc3ccc(C)cc3nc2Cl)cc1	> 40	> 100	39.3	–	–	–	–
O=C(c1ccc(Cl)cc1)c1ccc2c(c1)CCCCO2	> 40	–	> 40	–	–	–	–
O=C(C1CC1c1cnc2ccccc2c1)C12CC3CC(CC(C3)C1)C2 (configuration not stated)	0.137	> 100	–	> 730	–	–	inactive
O=c1cc(-c2ccccc2)c2cc(Cl)c(OCc3ccc(F)cc3)cc2o1	> 40	–	> 40	–	–	–	–
Cc1ccc2nc(Cl)c(/C=C/C(=O)c3ccccc3)cc2c1	9.18	> 100	1.7	–	–	–	–
COc1ccc(C(=O)/C=C/c2ccc(OC3CSC3)cc2)cc1	> 40	–	> 40	–	–	–	–
COc1ccc(-c2cc(C)nc(-c3ccc(OC)c(Br)c3)c2)cc1Br	> 40	–	> 40	–	–	–	–
Cc1ccc(C(=O)c2ccc(Oc3ccccc3)cc2)cc1C	> 40	–	15.3	–	–	–	–
